Drawing on ChEMBL document CHEMBL4382295, “Enhanced Tumor Selectivity of 5-Fluorouracil Using a Reactive Oxygen Species-Activated Prodrug Approach” (ACS Med Chem Lett, 2019), this text covers inhibition of growth, viability and Activity for four compounds.

Active and inactive are the calls of the source. The rule behind the calls is not given here.

One data set has as its system MDA-MB-468. In words: Antiproliferative activity against human MDA-MB-468 cells assessed as growth inhibition at 50 uM after 48 hrs by sulforhodamine B assay relative to control. Particulars: MDA-MB-468, 48 h, read-out: GI. It counts as functional. In outline:
(§1)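 NCI cell-line screen (protocol per DTP/NCI). Cells exposed to a single concentration of 50 μM for 48 h, then percent growth inhibition determined.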
For orientation: The SRB assay estimates cell density from bound dye.

Data set [1] can be described thus: Cytotoxicity against human MEC1 cells assessed as cell viability at 1 to 100 uM after 48 to 72 hrs by CCK8 assay relative to control. The format is cell-based. Particulars: read-out: Activity. In a few lines: (§2)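 Breast cancer MCF7 cells and normal MEC1 cells treated at a range of concentrations, concentrations up to 100 μM. Cell viability then measured. Mean ± SD, n = 4.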

Data set [2] deals with MCF7. Nature of the data set: Induction of apoptosis in human MCF7 cells assessed as increase in cleaved PARP1 level up to 100 uM after 48 hrs by Western blot analysis. The format is functional, cell-based. In a few lines:
(§3)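 MCF7 cells treated 48 h at the indicated concentrations, with vehicle-treated cells as control. Lysates immunoblotted for PARP1 and caspase 3 and their cleaved forms (CL-PARP1, CL-caspase 3).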

Data set [3] in a line: Acute toxicity in C57BL/6J mouse assessed as death at 100 mg/kg, ip administered every other day for 15 days measured during compound dosing. The format is organism-based. Particulars: in vivo, 360 h. In outline: (§4)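 Wild-type male C57BL/6 mice, randomized into three groups of seven (21 total): vehicle (5% DMSO and 15% polyethylene glycol in saline) or 100 mg/kg test article. Dosed ip every other day for 15 days. Survival, body weight, eating, drinking and activity were recorded throughout treatment.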

Data set [4] is described as follows: Acute toxicity in C57BL/6J mouse assessed as abnormality in drinking at 100 mg/kg, ip administered every other day for 15 days measured during compound dosing. The format is organism-based. Particulars: in vivo, 360 h. In a few lines: as §4
Data set [5] is described as follows: Acute toxicity in C57BL/6J mouse assessed as abnormality in eating at 100 mg/kg, ip administered every other day for 15 days measured during compound dosing. The format is organism-based. The note with it: in vivo, 360 h. In a few lines: as §4
Data set [6] can be described thus: Acute toxicity in C57BL/6J mouse assessed as decrease in body weight at 100 mg/kg, ip administered every other day for 15 days measured during compound dosing. It counts as organism-based. The note with it: in vivo, 360 h. In a few lines:
as §4

In data set [7] the test system is MCF7. Nature of the data set: Antiproliferative activity against human MCF7 cells assessed as growth inhibition at 50 uM after 48 hrs by sulforhodamine B assay relative to control. The note with it: MCF7, 48 h, read-out: GI. The format is functional. In a few lines:
as §1

In a further data set the test system is NCI-H522. Nature of the data set: Antiproliferative activity against human NCI-H522 cells assessed as growth inhibition at 50 uM after 48 hrs by sulforhodamine B assay relative to control. It counts as functional. The note with it: NCI-H522, 48 h, read-out: GI. In a few lines:
as §1

Data set [8] deals with MCF7. Nature of the data set: Induction of DNA damage in human MCF7 cells assessed as increase in gammaH2AX level after 48 hrs by DAPI staining based immunofluorescence assay. It counts as functional, cell-based. In outline: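 MCF7 cells treated 48 h at the indicated concentrations. γH2AX formation, a marker of DNA double-strand breaks, visualized by immunofluorescence.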

The test system of data set [9] is MCF7. In words: Antiproliferative activity against human MCF7 cells assessed as reduction in cell viability at 50 to 100 uM after 48 hrs in presence of ROS scavenger NAC by MTT assay.
Data set [10] relates to MCF7. In words: Induction of apoptosis in human MCF7 cells assessed as increase in cleaved caspase-3 level up to 100 uM after 48 hrs by Western blot analysis. It counts as functional, cell-based. In outline: as §3
Data set [11] relates to MCF7. Nature of the data set: Antiproliferative activity against human MCF7 cells assessed as reduction in cell viability at 1 to 100 uM after 48 to 72 hrs by CCK8 assay. It counts as functional, cell-based. In outline:
as §2
In general terms: Tetrazolium dyes change colour on reduction, which living cells bring about.

For the next data set, the system named is MDA-MB-435. Nature of the data set: Antiproliferative activity against human MDA-MB-435 cells assessed as growth inhibition at 50 uM after 48 hrs by sulforhodamine B assay relative to control. The format is functional. The note with it: MDA-MB-435, 48 h, read-out: GI. In outline:
as §1

Another data set concerns OVCAR-3. In words: Antiproliferative activity against human OVCAR3 cells assessed as growth inhibition at 50 uM after 48 hrs by sulforhodamine B assay relative to control. It counts as functional. The note with it: OVCAR-3, 48 h, read-out: GI. In outline:
as §1

The nature of data set [12]: Acute toxicity in C57BL/6J mouse assessed as effect on normal activity at 100 mg/kg, ip administered every other day for 15 days measured during compound dosing. It counts as organism-based. The note with it: in vivo, 360 h. In a few lines:
as §4

The nature of data set [13]: Acute toxicity in C57BL/6J mouse assessed as death at 100 mg/kg, ip administered every other day for 12 days. It counts as organism-based. The note with it: in vivo, 288 h.
Data set [14] can be described thus: Acute toxicity in C57BL/6J mouse assessed as decrease in body weight at 100 mg/kg, ip administered every other day for 12 days. The format is organism-based. The note with it: in vivo, 288 h.

Turning to `CC1(C)OB(c2ccc(Cn3cc(F)c(=O)[nH]c3=O)cc2)OC1(C)C`, the inhibition of growth at 50 µM is 87% in the data set with MDA-MB-468; 81% in the data set with MCF7 [7]; 90% with NCI-H522; 96% in the data set with MDA-MB-435; 95% with OVCAR-3. For the same compound, the viability at up to 100 µM in [1] was over 95%. The result in the data set with MCF7 [2], with MCF7 [8], in the data set on MCF7 [10] and in the data set on MCF7 [11] was Active. In addition, the Activity entry in [3], in [4], in data set [5], in data set [6] and in data set [12] was “Non-Toxic” each time. For the same compound, the outcome with MCF7 [9] was inactive.
With `O=c1[nH]c(=O)n(Cc2ccccc2)cc1F`, the result in the data set with MCF7 [11] was inactive.
Take `O=c1[nH]cc(F)c(=O)[nH]1` [FLUOROURACIL]: the Activity entry in data set [13] and in [14] was “Toxic” in each case. Also, the result in the data set on MCF7 [2], in the data set with MCF7 [8], in the data set with MCF7 [10] and in the data set with MCF7 [11] was Active.
As to `O=c1[nH]c(=O)n(Cc2ccc(B(O)O)cc2)cc1F`, the inhibition of growth at 50 µM in the data set with MDA-MB-468 came to 22%; in the data set on MCF7 [7], 33%; in the data set on NCI-H522, 44%; in the data set on MDA-MB-435, 65%; in the data set on OVCAR-3, 30%. The viability at up to 100 µM in data set [1] is over 95%. Besides, the result in the data set on MCF7 [2], with MCF7 [8], in the data set on MCF7 [10] and in the data set with MCF7 [11] was Active. Besides, the outcome in the data set on MCF7 [9] was inactive.
